Laboratory results: ChEMBL document CHEMBL2396594, “Designing allosteric regulators of thrombin. Exosite 2 features multiple subsites that can be targeted by sulfated small molecules for inducing inhibition” (J Med Chem, 2013)
Active and inactive are the calls of the source. No cut-off for these calls is given here. Where a SMILES comes first, the peptide text is derived from it. [ ]: non-standard residue; d: D form. pY = N[C@@H](Cc1ccc(OP(=O)(O)O)cc1)C(=O)O

Tests used:
[1] = (§1) Inhibition of human plasma alpha-thrombin assessed as spectrozyme TH hydrolysis preincubated for 10 mins by spectrophotometric analysis; type: cell-free
How it was run: (§2)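 Human plasma α-thrombin (5 nM final) with inhibitor (1−900 μM final) in 20 mM Tris-HCl pH 7.4, 100 mM NaCl, 2.5 mM CaCl2, 0.1% PEG8000, PEG20000-coated cuvettes, 10 min. Spectrozyme TH then added (30 μM final). Initial rate from A405 increase. Residual activity fitted by logistic equation with floating Hill slope, Y0, YM to give IC50.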

Homo sapiens [2] = species on record: Homo sapiens; experiment: Inhibition of human plasma alpha-thrombin assessed as spectrozyme TH hydrolysis at 1 to 900 uM preincubated for 10 mins by spectrophotometric analysis relative to control; type: cell-free; how it was run: as §2
[3] = molecular target: Coagulation factor X (Homo sapiens) (UniProt P00742); experiment: Inhibition of human factor 10a at 365 uM
Sequence of Coagulation factor X (Homo sapiens) (P00742 41-179 limits assumed): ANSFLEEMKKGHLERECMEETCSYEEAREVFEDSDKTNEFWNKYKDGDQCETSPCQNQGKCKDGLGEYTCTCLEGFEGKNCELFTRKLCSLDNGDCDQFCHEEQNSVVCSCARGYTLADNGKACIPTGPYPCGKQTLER
Sequence of Coagulation factor X (Homo sapiens) (P00742 235-488 limits assumed): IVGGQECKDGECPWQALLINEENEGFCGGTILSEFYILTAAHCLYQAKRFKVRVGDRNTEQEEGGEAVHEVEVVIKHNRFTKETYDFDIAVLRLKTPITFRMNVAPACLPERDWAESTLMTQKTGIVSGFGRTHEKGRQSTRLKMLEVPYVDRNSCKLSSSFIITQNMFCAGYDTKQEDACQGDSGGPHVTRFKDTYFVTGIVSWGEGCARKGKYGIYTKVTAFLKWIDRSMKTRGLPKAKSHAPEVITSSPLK

Prothrombin = Prothrombin (Homo sapiens, UniProt P00734); experiment: Binding affinity to thrombin exosite-2 (unknown origin)
Homo sapiens [4] = species on record: Homo sapiens; experiment: Binding affinity to human plasma alpha-thrombin exosite-2 using spectrozyme TH as substrate after overnight incubation at 25 degC by spectrophotometric analysis; type: cell-free
Homo sapiens [5] = species on record: Homo sapiens; experiment: as §1; type: cell-free; how it was run: as §2

SMILES	IC50 ([1]; read-out: IC50) [µM]	IC50 ([1]; read-out: pIC50 (converted)) [µM]	Efficacy (Homo sapiens [2]) [%]	inhibition [3]	K (Prothrombin) [µM]	K (Homo sapiens [4]) [µM]	inhibition (Homo sapiens [5])
CCOC(=O)c1c(C)oc2cc(OC)c(OCc3oc4cc(OC)c(OCc5oc6cc(OCC)c(OS(=O)(=O)O)cc6c5C(=O)OCC)cc4c3C(=O)OCC)cc12	5.8	5.89	43	inactive			
C=CCOC(=O)c1c(C)oc2cc(OC)c(OCc3oc4cc(OC)c(OCc5oc6cc(OC)c(OS(=O)(=O)O)cc6c5C(=O)OCC)cc4c3C(=O)OCC)cc12	31	30.9	53				
CCOC(=O)c1c(C)oc2cc(OC)c(OCc3oc4cc(OC)c(OCc5oc6cc(OC)c(OS(=O)(=O)O)cc6c5C(=O)OC)cc4c3C(=O)OCC)cc12	2	2.04	39	inactive			
CC(C)C[C@H](NC(=O)[C@H](CC(=O)O)NC(=O)[C@H](CC(=O)O)NC(=O)[C@H](CCC(=O)O)NC(=O)[C@@H]1CCCN1C(=O)[C@H](Cc1ccc(OP(=O)(O)O)cc1)NC(=O)[C@H](CC(C)C)NC(=O)[C@H](CO)NC(=O)[C@H](CC(=O)O)NC(=O)[C@H](Cc1ccc(OP(=O)(O)O)cc1)NC(=O)[C@H](CCC(=O)O)NC(=O)[C@@H](NC(=O)[C@H](CCC(=O)O)NC(=O)[C@H](C)NC(=O)[C@@H]1CCCN1C(=O)[C@H](Cc1cnc[nH]1)NC(=O)[C@H](CCC(=O)O)NC(=O)[C@@H]1CCCN1C(=O)[C@H](CCCNC(=N)N)NC(=O)[C@@H](N)C(C)C)[C@@H](C)O)C(=O)O (H-VRPEHPAETE[pY]DSL[pY]PEDDL-OH)					0.6		
CCOC(=O)c1c(COc2cc3c(C(=O)OCC)c(COc4cc5c(C(=O)O)c(C)oc5cc4OC)oc3cc2OC)oc2cc(OC)c(O)cc12	> 500			inactive			
CCOC(=O)c1c(C)oc2cc(OC)c(OCc3oc4cc(OC)c(OCc5oc6cc(OC)c(OCc7oc8cc(OC)c(OS(=O)(=O)O)cc8c7C(=O)OCC)cc6c5C(=O)OCC)cc4c3C(=O)OCC)cc12	158	158					
CCOC(=O)c1c(C)oc2cc(OC)c(OCc3oc4cc(OC)c(OCc5oc6cc(OC)c(OS(=O)(=O)O)cc6c5C(=O)OCCOC)cc4c3C(=O)OCC)cc12	> 500			inactive			
O=C(O)C1=C[C@H](O)[C@@H](OS(=O)(=O)O)[C@H](O[C@H]2[C@H](O)[C@@H](NS(=O)(=O)O)[C@@H](O[C@H]3[C@H](O)[C@@H](OS(=O)(=O)O)[C@H](O[C@H]4[C@H](O)[C@@H](NS(=O)(=O)O)[C@@H](O[C@H]5[C@H](O)[C@@H](OS(=O)(=O)O)[C@H](O[C@H]6[C@H](O)[C@@H](NS(=O)(=O)O)[C@@H](O[C@H]7[C@H](O)[C@@H](OS(=O)(=O)O)[C@H](O[C@H]8[C@H](O)[C@@H](NS(=O)(=O)O)[C@@H](O)O[C@@H]8COS(=O)(=O)O)O[C@H]7COS(=O)(=O)O)O[C@@H]6COS(=O)(=O)O)O[C@H]5COS(=O)(=O)O)O[C@@H]4COS(=O)(=O)O)O[C@H]3COS(=O)(=O)O)O[C@@H]2COS(=O)(=O)O)O1						2.7	
CCOC(=O)c1c(C)oc2cc(OC)c(OCc3oc4cc(OC)c(OCc5oc6cc(OC)c(OCc7oc8cc(OC)c(OS(=O)(=O)C(C)(C)C)cc8c7C(=O)OCC)cc6c5C(=O)OCC)cc4c3C(=O)OCC)cc12				inactive			
CCOC(=O)c1c(C)oc2cc(OC)c(OCc3oc4cc(OC)c(OCc5oc6cc(OC(C)C)c(OS(=O)(=O)O)cc6c5C(=O)OCC)cc4c3C(=O)OCC)cc12	99	100	26	inactive			
CCOC(=O)c1c(C)oc2cc(OC)c(OCc3oc4cc(OC)c(OCc5oc6cc(OS(=O)(=O)O)c(OC)cc6c5C(=O)OCC)cc4c3C(=O)OCC)cc12	154	155	91				
N=C(N)NCCC[C@H](NC(=O)[C@@H]1CCCN1C(=O)[C@H](N)Cc1ccccc1)C(=O)CCl							Active
CCOC(=O)c1c(COc2cc3c(C(=O)O)c(C)oc3cc2OC)oc2cc(OC)c(OCc3oc4cc(OC)c(OS(=O)(=O)O)cc4c3C(=O)OCC)cc12	66	66.1	49	inactive			
CCOC(=O)c1c(C)oc2cc(OC)c(OCc3oc4cc(OC)c(OCc5oc6cc(OC)c(OS(=O)(=O)O)cc6c5C(=O)OC(C)(C)C)cc4c3C(=O)OCC)cc12	165	166	94	inactive			
